Experimental data of several laboratories.
Each line is one published result; the experiments were not run side by side.
Target: Insulin receptor-related protein (INSRR, Homo sapiens, UniProt P14616)

Cn1cc(-c2cccc(N3CCc4c(sc5c4CC(C)(C)C5)C3=O)c2CO)cc(Nc2ccncn2)c1=O
inhibition (enzyme activity; inhibitor; 1 µM): 2%

COc1ncccc1-c1cnn2ccc(N3CCN(C(=O)OC(C)C)CC3)nc12
remaining binding (binding; competition with immobilised ligand; 1 µM): 96%

Nc1ncc(-c2nc(N3CCOCC3)nc(N3CCOCC3)n2)c(C(F)F)n1
remaining binding (binding; competition with immobilised ligand; 10 µM): 80%

C#Cc1n[nH]c2c(-c3cn([C@@H](C)c4ccccc4)c(=O)[nH]c3=O)cc(F)cc12
inhibition (enzyme activity; inhibitor; 0.1 µM): 6.9%

Cc1nn(C)cc1-c1nc2c(N3CCN(Cc4ccc(Cl)cc4)CC3)c(Cl)cnc2[nH]1
remaining binding (binding; competition with immobilised ligand; 1 µM): 100%

Cn1cncc1[C@](O)(COc1ccc(C#N)cc1-c1ccc(OC(F)(F)F)cc1)c1ccc(C#N)cc1
remaining binding (cell-free assay; competition with immobilised ligand; 1 µM): 93%

CC(C)(C)c1cc(C=C(C#N)C#N)cc(Br)c1O
remaining activity (enzyme activity; inhibitor; 0.5 µM): 103%

COc1cc(Nc2ncc(F)c(Nc3ccc4c(n3)NC(=O)C(C)(C)O4)n2)cc(OC)c1OC
inhibition (binding; competition with immobilised ligand; 10 µM): 53%

Cn1cc(-c2cc(F)cc(N3CCn4c(cc5c4CCCC5)C3=O)c2CO)cc(Nc2ccc(N3CCN(C4COC4)CC3)cn2)c1=O
inhibition (enzyme activity; inhibitor; 0.1 µM): 15%

O=c1[nH]c2ccccc2n1C1CCN(Cc2ccc(-c3[nH]c4cc5ncnc5cc4nc3-c3ccccc3)cc2)CC1
remaining signal (cell-free assay; 0.5 µM): 101%

C#Cc1n[nH]c2c(-c3cn(C(C)c4ccccn4)c(=O)[nH]c3=O)cc(F)cc12 (centres unmarked)
inhibition (enzyme activity; inhibitor; 1 µM): 0.7%
